Jurkat viability – reduces viability or proliferation of Jurkat cells. Jurkat E6.1 viability, ATP luminescence, 48 h. inhibition, % at 4 µM. 56,000 tested, 1.2% active;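 active = inhibition above the mean inhibition of all tested compounds plus 3 SD, cut at about 28% in these data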
RORa activator – activates the human nuclear receptor RORA; CHO-K1 Gal4-RORA LBD luciferase reporter, luminescence; percent increase over mock-subtracted basal signal; AID 560; activation, % at 10 µM; 65,000 tested, 1.5% active; P35398;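 active = activation above the mean of all tested compounds plus 3 SD, cut at about 49% in these data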;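 also: 0% = DMSO-treated RORA cells and 100% = added signal equal to DMSO minus mock-transfected cells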
Target sequence (P35398 whole entry, looked up, the tested form may be a part): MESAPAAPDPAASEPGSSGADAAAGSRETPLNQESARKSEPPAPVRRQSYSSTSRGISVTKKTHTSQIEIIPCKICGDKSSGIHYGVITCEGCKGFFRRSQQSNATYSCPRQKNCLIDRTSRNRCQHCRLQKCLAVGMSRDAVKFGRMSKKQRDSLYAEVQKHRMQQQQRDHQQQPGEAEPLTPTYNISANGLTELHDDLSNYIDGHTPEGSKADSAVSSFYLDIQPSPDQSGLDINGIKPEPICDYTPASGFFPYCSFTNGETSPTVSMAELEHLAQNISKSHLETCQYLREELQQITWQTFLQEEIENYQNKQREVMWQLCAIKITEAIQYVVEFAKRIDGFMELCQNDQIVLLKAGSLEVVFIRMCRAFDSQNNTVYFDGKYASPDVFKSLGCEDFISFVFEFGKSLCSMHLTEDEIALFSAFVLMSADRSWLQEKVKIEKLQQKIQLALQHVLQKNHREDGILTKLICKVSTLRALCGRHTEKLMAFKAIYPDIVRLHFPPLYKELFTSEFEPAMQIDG
SF1 activator – SF-1 (human) activation; Q13285; CHO-K1 Gal4-SF-1 LBD luciferase reporter; % increase over DMSO SF-1-specific signal; activation, % at 10 µM; 65,000 tested, 1.9% active; AID 522;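 active = activation above the mean activation of all tested compounds plus 3 SD, cut at about 50% in these data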
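Test system: transient Gal4-SF-1 LBD reporter, CHO-K1; Amount: 4,000 CHO-K1 cells per well; Doses: 10 µM only; Timing: compound exposure 20 h at 37 °C; Signal: luciferase light emission; Read-out basis: percent activation relative to DMSO median and mock-transfected background; Control set: DMSO negative control and −SF1 background wells; Replicates: one test per compound.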
HEK293 NFkB inh – inhibitors of the PMA/ionomycin-induced NF-kB reporter in HEK293 cells; inhibition, % at 3 µM; HEK-293 NF-kB luciferase reporter, luminescence; 62,000 tested, 0.21% active;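 active = inhibition above the mean of all tested compounds plus 3 SD, cut at about 40% in these data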;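 also: 0% = stimulated DMSO wells and 100% = 10 µM reference inhibitor 5653914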
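Reagent: PMA plus ionomycin mix as NF-kB-activating stimulus. Assay system: NF-kB luciferase reporter HEK-293 cells. Technique: luminescence from luciferase substrate reagent. Incubation: 1 h compound pre-incubation, 16 h PMA/ionomycin at 37 °C. Benchmarks: DMSO only as uninhibited control, 10 µM reference inhibitor as full inhibition. Repeats: tested once.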
MT1-MMP txn act – MT1-MMP promoter transcription activation; activation factor at 10 µM; HT1080 MT1-MMP promoter luciferase reporter, luminescence, overnight; active compounds read high; 86,000 tested, 0.16% active; AID 750;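 active = activation factor of at least 2 for MT1-MMP transcription at 10 µM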
Starred values were filed as active, the others as inactive; / = no result given. This is a sample that favours compounds with a hit; in the whole collection about 2.9% have one here.

SMILES	Jurkat viability	RORa activator	SF1 activator	HEK293 NFkB inh	MT1-MMP txn act
CC(=NC1CCCC1)c1c(C)[nH]n(-c2nc3ccccc3s2)c1=O	/	8	71*	/	0.8
CCC1CCCCN1S(=O)(=O)c1ccc(C(=O)Nc2nnc(-c3cccs3)o2)cc1 (stereo not drawn)	82*	-1	-37	34	1
COc1ccc(-n2ncc3c(N4CCCCC4)ncnc32)cc1	5	-87	-84	58*	/
O=C(NCCN1CCOCC1)c1cc(-c2cccs2)on1	10	68*	35	-25	1.2
c1csc(-c2ccc3ccccc3n2)c1	-3	26	79*	-12	1.7
COc1ccc(-c2cc(-c3ccc(OC)c(OC)c3)n[nH]2)c(O)c1	/	/	/	/	2*
O=C(Nc1ccc(-c2nc3ccccc3[nH]2)cc1)C1CCCO1 (stereo not drawn)	24	-1	18	-24	0.2
Cc1ccn2cc(C(=O)Nc3ccccc3N3CCOCC3)nc2c1	2	55*	18	1	1.3
O=C(Nc1ccc(CN2CCCCC2)cc1)c1ccc2c(c1)OCO2	-4	5	6	8	1.5
Clc1ccccc1OCc1nnc(-c2ccccc2Br)o1	-1	83*	94*	-23	1.6
CC(C)n1c(C(=O)OCC(=O)NCc2ccc3c(c2)OCO3)cc2sccc21	/	-6	-4	22	1.1
Cc1ccc(-n2nc(C)c(C3C(C#N)=C(N)OC4=C3C(=O)CCC4)c2Cl)cc1 (stereo not drawn)	3	-8	13	13	1.1
CCC(Sc1nc2cc(OC)c(OC)cc2c2nc(C)nn12)C(=O)NCc1ccco1 (stereo not drawn)	5	-4	-4	4	1.1
CC1=NC(C(F)(F)F)(C(F)(F)F)C(C#N)=C(C)N1	0	-14	-2	15	1.1
CCN(CC)C(=O)CSCc1cnn(-c2ccccc2)c1-n1cccc1	/	/	/	/	1.1
CCOC(=O)c1[nH]c2cc(OC)c(OC)cc2c1N	/	/	/	/	1.1
O=C(CSCc1cccc(F)c1)N1CCN(c2ccccc2)CC1	/	53*	31	8	1.4
O=C(Nc1ccc(Nc2ccccc2)cc1)c1ccc(Br)o1	-4	49*	47	-8	1.7
N#Cc1ccc(C2=NC(C(F)(F)F)(C(F)(F)F)c3c(n(Cc4ccco4)c(=O)[nH]c3=O)N2)cc1	/	/	/	/	1.1
O=C1N2c3ccccc3CCc3cccc(c32)C1(O)C(F)(F)F (stereo not drawn)	5	-7	-12	12	1.1
COc1ccc(CCNC(=O)c2ccc(CN3CCOCC3)cc2)cc1	/	-4	3	10	0.9
Cc1ccc2[nH]c(-c3cccc(N)c3)cc2c1	3	55*	51*	-39	1.3
Clc1cccc(Nc2ncnc3c2cnn3-c2ccccc2)c1	2	29	45	8	1
CCOC(=O)c1c(C)n(C)c2c(C)cc(O)c(OC(C)=O)c12	-1	6	1	16	1.1
CC(=O)c1c(C)[nH]c(C(=O)OCCCCN2C(=O)c3ccccc3C2=O)c1C	67*	-78	-84	31	1
SMILES	Jurkat viability	RORa activator	SF1 activator	HEK293 NFkB inh	MT1-MMP txn act
O=C(Nc1ccc2c(c1)OCCO2)c1ccc(Br)o1	/	33	59*	/	1
COc1ccc(NC(=O)Nc2nccs2)cc1	19	64*	73*	-1	1.1
COC(=O)c1sccc1NC(=O)C12CC3CC(CC(C3)C1)C2	/	/	/	/	1.1
O=C(Nc1cnc2ccccn2c1=O)c1ccc(F)cc1	-3	46	60*	-18	1.4
Cc1cc(NC(=O)CSc2nc3ccccc3c(=O)n2C2CCCC2)no1	71*	-8	-29	20	/
Cc1ccc(-n2c(C)nc3oc4ccccc4c(=O)c3c2=O)cc1	1	68*	18	10	2.2*
CCCc1c(C)c2c(C)[nH]nc2oc1=O	/	/	/	/	1.1
CN(C)/C=N/c1cc(=O)[nH]c(=O)n1C	/	/	/	/	1
O=C(CC(=O)c1ccccc1O)c1cccc(F)c1	69*	26	4	11	1.2
COc1cccc(-c2noc(-c3cccs3)n2)c1	-2	66*	-8	-34	1.3
COc1ccc(-c2cn3c(C)c(C(=O)NC(C)(C)C)sc3n2)cc1	-8	56*	48	-19	1.8
COc1ccc(NS(=O)(=O)c2cccc(C(=O)O)c2)cc1	-2	14	-12	14	1
Cc1ccc2c(CSc3nc4ccccc4c(=O)n3CCCO)cc(=O)oc2c1	1	-34	-8	23	1.3

Screening results (PubChem BioAssay)
